# Results taken from ChEMBL document CHEMBL3616442, “Unconventional Knoevenagel-type indoles: Synthesis and cell-based studies for the identification of pro-apoptotic agents” (Eur J Med Chem, 2015).
# Active and inactive are the calls of the source. No cut-off for these calls is given here.
# Experiments:
# [1] = Cytotoxicity against human CRL7065 cells after 96 hrs by MTT assay; format: cell-based; details: CRL-7065, 96 h
# Summary of the method: (§1)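 ATCC cell lines, mycoplasma-free by Hoechst staining. Haematological lines in RPMI-1640, solid-tumour and normal fibroblast lines in their own media, all with 10% FCS and antibiotics, at 37 °C in 5% CO₂. Compounds added as serial dilutions from a 100 mM DMSO stock diluted in medium. Viability by MTT after 96 h at 37 °C. Mean ± SD of three independent determinations.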
# UACC-62 = assay: Growth inhibition of human UACC62 cells after 48 hrs by sulforhodamine B assay; format: functional; details: UACC-62, 48 h
# CCRF-SB = assay: Cytotoxicity against human CCRF-SB cells after 96 hrs by MTT assay; format: functional, cell-based; summary of the method: as §1
# MCF7 [2] = assay: Growth inhibition of human MCF7 cells after 48 hrs by sulforhodamine B assay; format: functional; details: MCF7, 48 h
# Summary of the method: (§2)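 NCI 60-cell-line screen. Compounds tested at five 10-fold dilutions from 10^-4 to 10^-8 M. Cells exposed for the last 48 h of a 72 h incubation, growth estimated by sulforhodamine B protein assay. GI50 is the concentration giving 50% growth inhibition. Values beyond the tested range are expressed as greater or lesser than the extreme concentration.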
# [3] = Growth inhibition of human HCC2998 cells after 48 hrs by sulforhodamine B assay; format: functional; details: HCC 2998, 48 h; summary of the method: as §2
# MCF7 [4] = assay: Induction of apoptosis in human MCF7 cells by propidium iodide staining based flow cytometric analysis; format: functional; details: TDE = time-dependent effect
# Summary of the method: (§3)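 After treatment, cells harvested, fixed in ice-cold 70% ethanol at 4 °C, stained 30 min at 37 °C in the dark with 100 µg/mL propidium iodide plus 10 µg/mL RNase A; 10,000 gated cells analysed at 488 nm with debris excluded; apoptosis followed over time; mean ± S.E.M. of three independent experiments run in triplicate.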
# SK-OV-3 = assay: Growth inhibition of human SKOV3 cells after 48 hrs by sulforhodamine B assay; format: functional; details: SK-OV-3, 48 h
# TK-10 = assay: Growth inhibition of human TK10 cells after 48 hrs by sulforhodamine B assay; format: functional; details: TK-10, 48 h
# [5] = Cytotoxicity against human SKMES1 cells after 96 hrs by MTT assay; format: functional, cell-based; details: SK-MES-1, 96 h; summary of the method: as §1
# HL-60 [6] = assay: Induction of apoptosis in human HL60 cells by propidium iodide staining based flow cytometric analysis; format: functional; summary of the method: as §3
# WIL2-NS = assay: Cytotoxicity against human WIL2-NS cells after 96 hrs by MTT assay; format: functional, cell-based; summary of the method: as §1
# [7] = Growth inhibition of human MOLT4 cells after 48 hrs by sulforhodamine B assay; format: functional; details: MOLT-4, 48 h; summary of the method: as §2
# SK-MEL-28 = assay: Cytotoxicity against human SK-MEL-28 cells after 96 hrs by MTT assay; format: functional, cell-based; details: SK-MEL-28, 96 h; summary of the method: as §1
# K562 [8] = assay: Induction of apoptosis in human K562 cells by propidium iodide staining based flow cytometric analysis; format: functional; details: TDE = time-dependent effect; summary of the method: as §3
# ACHN = assay: Growth inhibition of human ACHN cells after 48 hrs by sulforhodamine B assay; format: functional; summary of the method: as §2
# HL-60 [9] = assay: Induction of cell cycle arrest in human HL60 cells assessed as accumulation at G2/M phase after 18 hrs by propidium iodide staining based flow cytometric analysis; format: functional
# Summary of the method: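 Propidium iodide/RNase A flow cytometry of ethanol-fixed cells, 10,000 gated events at 488 nm; G2/M fraction measured after 18 h treatment (HL-60, MCF-7) or 24 h (K562); mean ± S.E.M. of three independent experiments.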
# K562 [10] = assay: Antiproliferative activity against human K562 cells after 3 days incubation by alamar blue method; format: functional
# Summary of the method: (§4)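 HL-60 and K562 grown in RPMI 1640, MCF-7 in DMEM, each with 10% FCS, penicillin G and streptomycin. Seeded at 4x10⁴ (HL-60, K562) or 2x10⁴ (MCF-7) cells per well with serial compound dilutions, incubated 3 days at 37 °C. Alamar blue added for 3 h at 37 °C in the dark, fluorescence read at ex 544/em 590 nm. IC50 versus untreated controls by linear regression.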
# NCI-H23 = assay: Growth inhibition of human NCI-H23 cells after 48 hrs by sulforhodamine B assay; format: functional; details: NCI-H23, 48 h; summary of the method: as §2
# HL-60 [11] = assay: Antiproliferative activity against human HL60 cells after 3 days incubation by alamar blue method; format: functional; summary of the method: as §4
# MDA-MB-231 = assay: Growth inhibition of human MDA-MB-231 cells after 48 hrs by sulforhodamine B assay; format: functional; details: MDA-MB-231, 48 h; summary of the method: as §2
# UO-31 = assay: Growth inhibition of human UO31 cells after 48 hrs by sulforhodamine B assay; format: functional; details: UO-31, 48 h
# SK-MEL-2 = assay: Growth inhibition of human SK-MEL-2 cells after 48 hrs by sulforhodamine B assay; format: functional; details: SK-MEL-2, 48 h
# MCF7 [12] = assay: Cytotoxicity against human MCF7 cells after 96 hrs by MTT assay; format: functional, cell-based; details: MCF7, 96 h; summary of the method: as §1
# DU-145 [13] = assay: Cytotoxicity against human DU145 cells after 96 hrs by MTT assay; format: functional, cell-based; details: DU-145, 96 h; summary of the method: as §1
# DU-145 [14] = assay: Growth inhibition of human DU145 cells after 48 hrs by sulforhodamine B assay; format: functional; details: DU-145, 48 h; summary of the method: as §2
# CAKI-1 = assay: Growth inhibition of human CAKI-1 cells after 48 hrs by sulforhodamine B assay; format: functional; details: CAKI-1, 48 h; summary of the method: as §2
# Malme-3M = assay: Growth inhibition of human MALME-3M cells after 48 hrs by sulforhodamine B assay; format: functional; summary of the method: as §2
# Tubulin (Homo sapiens) = Tubulin (Homo sapiens) (UniProt P68371+Q9H4B7+P0DPH7+P68366+Q13509+Q71U36+P04350+Q3ZCM7+P07437+P68363+Q9BQE3+Q6PEY2+Q13885+Q9BVA1+Q9BUF5); assay: Induction of Tubulin depolymerization in human MCF7 cells by immunofluorescence analysis; format: cell-based
# Summary of the method: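 MCF-7 cells grown and treated on chamber slides, fixed in ice-cold 100% methanol, washed in PBS with 0.1% Triton X-100, blocked 30 min in 5% BSA, then mouse anti-tubulin for 1 h and Alexa 488 secondary for 1 h; DNA counterstained with 0.2 μg/mL propidium iodide for 2 min. Paclitaxel and PBOX-15 served as tubulin controls.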
# HepG2 = assay: Cytotoxicity against human HepG2 cells after 96 hrs by MTT assay; format: functional, cell-based; details: HepG2, 96 h; summary of the method: as §1
# CCRF-CEM = assay: Cytotoxicity against human CCRF-CEM cells after 96 hrs by MTT assay; format: functional, cell-based; summary of the method: as §1
# MCF7 [15] = assay: Antiproliferative activity against human MCF7 cells after 3 days incubation by alamar blue method; format: functional; summary of the method: as §4
# SN12C = assay: Growth inhibition of human SN12C cells after 48 hrs by sulforhodamine B assay; format: functional
# [16] = Growth inhibition of human RPMI8226 cells after 48 hrs by sulforhodamine B assay; format: functional; details: RPMI-8226, 48 h
# MRC5 = assay: Cytotoxicity against human MRC5 cells after 96 hrs by MTT assay; format: cell-based; details: MRC5, 96 h; summary of the method: as §1
# [17] = Growth inhibition of human COLO205 cells after 48 hrs by sulforhodamine B assay; format: functional; details: COLO 205, 48 h; summary of the method: as §2
# PC-3 = assay: Growth inhibition of human PC3 cells after 48 hrs by sulforhodamine B assay; format: functional; details: PC-3, 48 h
compound,measurement,setting,value
COc1ccc(-c2[nH]c3ccccc3c2/C=C(\C#N)S(=O)(=O)c2ccccc2)cc1,EC50,[1],> 100000 nM
same,GI50,UACC-62,597 nM
same,EC50,CCRF-SB,300 nM
same,GI50,MCF7 [2],398 nM
same,GI50,[3],1200 nM
same,Activity,MCF7 [4],tde
same,GI50,SK-OV-3,528 nM
same,GI50,TK-10,4800 nM
same,EC50,[5],43000 nM
same,Activity,HL-60 [6],65.5%
same,Activity,HL-60 [6]; TDE = time-dependent effect,tde
same,EC50,WIL2-NS,400 nM
same,GI50,[7],871 nM
same,EC50,SK-MEL-28,> 100000 nM
same,Activity,K562 [8],tde
same,GI50,ACHN,1900 nM
same,Activity,HL-60 [9],47.3%
same,Activity,K562 [10],Dose-dependent effect
same,GI50,"K562 [10]; K562, 72 h",5280 nM
same,GI50,NCI-H23,932 nM
same,Activity,HL-60 [11],Dose-dependent effect
same,GI50,"HL-60 [11]; HL-60, 72 h",660 nM
same,GI50,MDA-MB-231,649 nM
same,GI50,UO-31,4700 nM
same,GI50,SK-MEL-2,18100 nM
same,EC50,MCF7 [12],> 100000 nM
same,EC50,DU-145 [13],2000 nM
same,GI50,DU-145 [14],450 nM
same,GI50,CAKI-1,997 nM
same,GI50,Malme-3M,1200 nM
same,Activity,Tubulin (Homo sapiens),Active
same,EC50,HepG2,11000 nM
same,EC50,CCRF-CEM,300 nM
same,Activity,MCF7 [15],Dose-dependent effect
same,GI50,"MCF7 [15]; MCF7, 72 h",5600 nM
same,GI50,SN12C,1500 nM
same,GI50,[16],2100 nM
same,EC50,MRC5,73000 nM
same,GI50,[17],254 nM
same,GI50,PC-3,557 nM
